We go through 1 molecule from ChEMBL document CHEMBL4400543, “Identification and Characterization of AES-135, a Hydroxamic Acid-Based HDAC Inhibitor That Prolongs Survival in an Orthotopic Mouse Model of Pancreatic Cancer” (J Med Chem, 2019).

The source made the active and inactive calls.

A short description of data set [1]: Bioavailability in NSG mouse at 20 mg/kg, ip administered as single dose by HPLC-MS/MS analysis. Format: ADME, organism-based. Particulars: in vivo.
Data set [2] can be described thus: Drug uptake in NSG mouse serum at 20 mg/kg, ip administered as single dose and measured at 2 hrs by HPLC-MS/MS analysis. The settings on record: read-out: Drug uptake. Format: ADME, organism-based. The essentials: (§1)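 NSG mice given a single 20 mg/kg IP dose in Cremophor EL/EtOH (1:1, 4% final volume)/sterile saline. Tail-vein blood at 0.5, 1, 2, 4, 8 and 24 h, n = 2. Drug quantified in serum/plasma. Half-life and clearance calculated assuming 100% bioavailability.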

The target in data set [3] is Signal transducer and activator of transcription 3 (Homo sapiens) (UniProt P40763). Description: Inhibition of STAT3 phosphorylation at Y705 residue in human BTSC 143EF cells at 1 to 10 uM after 24 hrs by Western blot method. Format: cell-based. In short, it runs like this:
(§2)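 BTSCs dissociated to single cells and treated with drug or DMSO. Lysed in RIPA buffer with protease inhibitors. 20 μg lysate run on SDS-PAGE and transferred to nitrocellulose. Blocked in 5% milk, primary antibody overnight at 4 °C, then HRP secondary for 1 h.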

A short description of data set [4]: Stability of the compound in DMSO at 10 mM after 16 hrs in presence of 100 fold excess reduced L-glutathione by 19F NMR analysis. Format: physicochemical. The settings on record: 10000 µM.
Data set [5] can be described thus: Cytotoxicity against human Pa02C monolayer cells assessed as reduction in tumor spheroid intensity after 72 hrs by Alamar Blue assay. In kind it is functional, cell-based. In short, it runs like this: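 Monolayer proliferation of STR-authenticated, mycoplasma-checked patient-derived PDAC lines and mouse KPC cells. Plated at 2000 cells/well, treated 72 h, read by alamarBlue. At least triplicate, n = 3–5.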

Data set [6] in a line: Half life in ICR/CD1 mouse hepatocytes at 1 uM up to 120 mins by LC-MS/MS analysis. In kind it is ADME, cell-based, Hepatocyte. The settings on record: 2 h.
Data set [7] relates to Pa03C. Description: Cytotoxicity against human Pa03C cells assessed as reduction in tumor spheroid intensity after 72 hrs by Alamar Blue assay. In kind it is functional, cell-based. In short, it runs like this:
(§3)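 3D spheroids of patient-derived PDAC cells (tomato red) alone or with CAF19 cells, plus CAF cultures. Imaging read-outs: area is the μ2 of objects above a tomato red intensity threshold; intensity is summed red or green pixel fluorescence after background removal. n = 3–5.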

Data set [8] addresses Polyamine deacetylase HDAC10 (Homo sapiens) (UniProt Q969S8). Put plainly: Inhibition of recombinant human HDAC10 expressed in SF9 baculoviral system at 10 uM using FAM-labeled acetylated peptide as substrate by EMSA relative to control. The essentials:
(§4)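 Full-length recombinant human HDACs from an Sf9 baculovirus system. Single-point screen at 10 μM by microfluidic mobility-shift assay with FAM-labeled acetylated peptide substrate. Buffer: 100 mM HEPES pH 7.5, 25 mM KCl, 0.1% BSA, 0.01% Triton X-100, 1% DMSO. % inhibition from product/(substrate + product) against no-inhibitor and no-enzyme controls.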

Another data set deals with MDA-MB-231. Put plainly: Cytotoxicity against human MDA-MB-231 cells after 72 hrs by CellTiter-Blue assay. Format: functional, cell-based. Particulars: MDA-MB-231, 72 h. The essentials:
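MDA-MB-231 cells in DMEM with 10% FBS, 10 000 cells/well, treated after 24 h. Twofold dilutions from 50.0 μM, in triplicate, 0.5% DMSO vehicle. 72 h at 37 °C. CellTiter-Blue fluorescence read at 560/590 nm. IC50 by nonlinear regression.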

A short description of data set [9]: Cmax in NSG mouse at 20 mg/kg, ip administered as single dose and measured at 0.5 hrs by HPLC-MS/MS analysis. Particulars: in vivo. Format: ADME, organism-based. The arrangement: dose 20 mg/kg, route intraperitoneal. The essentials:
as §1

Data set [10] can be described thus: Drug uptake in NSG mouse serum at 20 mg/kg, ip administered as single dose and measured at 4 hrs by HPLC-MS/MS analysis. In kind it is ADME, organism-based. Particulars: read-out: Drug uptake. The essentials: as §1
Data set [11] addresses Histone deacetylase 1 (Homo sapiens) (UniProt Q13547). Put plainly: Inhibition of recombinant human HDAC1 expressed in SF9 baculoviral system at 10 uM using FAM-labeled acetylated peptide as substrate by EMSA relative to control. In short, it runs like this:
as §4

The nature of data set [12]: Lipophilicity, log D of the compound at pH 7.4 by LC-ESI MS analysis. Format: physicochemical. Particulars: buffer. The essentials: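 Partitioning measured in a 1-octanol/phosphate-buffered saline system at pH 7.4.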
A further data set has as its target Histone deacetylase 3 (Homo sapiens, UniProt O15379). Put plainly: Inhibition of recombinant human HDAC3 expressed in SF9 baculoviral system using FAM-labeled acetylated peptide as substrate by EMSA. In short, it runs like this:
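Full-length recombinant human enzyme from an Sf9 baculovirus system, in 100 mM HEPES pH 7.5 with 25 mM KCl, 0.1% BSA, 0.01% Triton X-100 and 1% DMSO. Final enzyme was 0.5 nM for HDAC3, 60 nM for HDAC6 and 5.0 nM for HDAC8. FAM-acetylated peptide was 1 μM. The read-out was product/(substrate+product) by microfluidic mobility shift, with inhibition set against DMSO and no-enzyme controls (quadruplicate). Compounds were tested at 12 threefold-spaced concentrations, and IC50 came from a four-parameter sigmoid fit.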

Data set [13] is described as follows: Toxicity in NSG mouse assessed as body weight loss at 60 mg/kg, ip administered daily for 4 to 5 days. In kind it is organism-based. The settings on record: in vivo. In short, it runs like this: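 NSG mice were dosed IP daily across a range of doses for 4–5 days (n = 6). Animals were weighed before and after dosing, and toxicity was scored as percentage body-weight loss.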

The nature of data set [14]: Drug recovery in CD1 mouse plasma after 6 hrs by LC-ESI MS analysis. Format: ADME, cell-free. Particulars: read-out: Drug recovery.
Data set [15] concerns Panc1005. Put plainly: Cytotoxicity against human Panc 10.05 cells assessed as reduction in tumor spheroid intensity after 72 hrs in presence of human CAF19 cells by Alamar Blue assay. Format: functional, cell-based. Particulars: Panc1005, 72 h. The essentials:
as §3

Data set [16] deals with Histone deacetylase 4 (Homo sapiens) (UniProt P56524). Description: Inhibition of recombinant human HDAC4 expressed in SF9 baculoviral system at 10 uM using FAM-labeled acetylated peptide as substrate by EMSA relative to control.
The subject of data set [17] is Pa03C. Put plainly: Cytotoxicity against human Pa03C cells assessed as reduction in tumor spheroid area after 72 hrs in presence of human CAF19 cells by Alamar Blue assay. In kind it is functional, cell-based. The essentials: as §3
The nature of data set [18]: Drug uptake in NSG mouse serum at 20 mg/kg, ip administered as single dose and measured at 24 hrs by HPLC-MS/MS analysis. Particulars: read-out: Drug uptake. Format: ADME, organism-based. In short, it runs like this:
as §1

For data set [19], the system named is Panc1005. Put plainly: Cytotoxicity against human Panc 10.05 cells assessed as reduction in tumor spheroid area after 72 hrs by Alamar Blue assay. Format: functional, cell-based. The settings on record: Panc1005, 72 h. In short, it runs like this:
as §3

The target in data set [20] is Signal transducer and activator of transcription 3 (Homo sapiens) (UniProt P40763). Put plainly: Inhibition of STAT3 phosphorylation at Y705 residue in human BTSC 100EF cells at 1 to 10 uM after 24 hrs by Western blot method. In kind it is cell-based. In short, it runs like this: as §2
Another data set deals with MOLM-13. Description: Cytotoxicity against human MOLM13 cells at 50 uM after 72 hrs by CellTiter-Blue assay. In kind it is functional, cell-based. In short, it runs like this: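 Cells in 10% FBS medium, 10 000 cells/well, treated 24 h after plating. Twofold dilution series from a 50.0 μM top dose to 0.097656 μM, in triplicate, 0.5% DMSO vehicle. 72 h at 37 °C, 5% CO2. CellTiter-Blue for 1–4 h, fluorescence 560/590 nm. IC50 by nonlinear regression.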

Signal transducer and activator of transcription 3 (Homo sapiens), sequence (P40763 whole entry): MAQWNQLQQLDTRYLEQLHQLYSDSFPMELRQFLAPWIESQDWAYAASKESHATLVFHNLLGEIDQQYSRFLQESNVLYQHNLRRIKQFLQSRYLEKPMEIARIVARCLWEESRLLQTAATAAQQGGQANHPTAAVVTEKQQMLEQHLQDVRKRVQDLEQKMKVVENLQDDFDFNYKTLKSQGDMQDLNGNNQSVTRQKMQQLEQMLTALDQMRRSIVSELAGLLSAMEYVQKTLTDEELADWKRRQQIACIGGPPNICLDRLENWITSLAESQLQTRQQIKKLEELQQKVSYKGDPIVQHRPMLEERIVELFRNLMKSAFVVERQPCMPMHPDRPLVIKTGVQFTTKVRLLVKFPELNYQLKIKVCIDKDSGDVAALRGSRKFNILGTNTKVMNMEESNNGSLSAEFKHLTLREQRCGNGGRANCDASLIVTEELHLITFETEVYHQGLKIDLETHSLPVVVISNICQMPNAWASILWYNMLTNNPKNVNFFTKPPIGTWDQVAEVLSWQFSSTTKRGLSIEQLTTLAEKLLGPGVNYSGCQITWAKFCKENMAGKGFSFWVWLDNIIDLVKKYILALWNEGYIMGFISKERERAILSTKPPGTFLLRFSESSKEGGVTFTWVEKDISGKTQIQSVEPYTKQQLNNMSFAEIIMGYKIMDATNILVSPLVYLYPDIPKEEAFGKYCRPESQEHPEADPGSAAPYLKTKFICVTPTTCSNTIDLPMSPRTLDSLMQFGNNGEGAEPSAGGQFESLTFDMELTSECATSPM
Histone deacetylase 3, sequence (O15379 whole entry): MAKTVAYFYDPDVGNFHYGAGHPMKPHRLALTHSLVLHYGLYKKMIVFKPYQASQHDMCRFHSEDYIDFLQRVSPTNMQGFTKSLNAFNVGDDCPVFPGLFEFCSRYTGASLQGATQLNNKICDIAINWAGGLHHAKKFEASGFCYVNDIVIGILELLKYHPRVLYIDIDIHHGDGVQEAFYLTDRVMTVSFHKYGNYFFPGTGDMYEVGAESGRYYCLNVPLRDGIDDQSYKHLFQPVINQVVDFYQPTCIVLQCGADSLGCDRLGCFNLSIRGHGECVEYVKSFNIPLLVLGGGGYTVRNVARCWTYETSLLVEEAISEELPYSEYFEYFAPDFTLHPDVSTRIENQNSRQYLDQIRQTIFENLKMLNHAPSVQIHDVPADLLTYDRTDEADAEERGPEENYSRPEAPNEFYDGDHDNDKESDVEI
Polyamine deacetylase HDAC10 (Homo sapiens), sequence (Q969S8 whole entry): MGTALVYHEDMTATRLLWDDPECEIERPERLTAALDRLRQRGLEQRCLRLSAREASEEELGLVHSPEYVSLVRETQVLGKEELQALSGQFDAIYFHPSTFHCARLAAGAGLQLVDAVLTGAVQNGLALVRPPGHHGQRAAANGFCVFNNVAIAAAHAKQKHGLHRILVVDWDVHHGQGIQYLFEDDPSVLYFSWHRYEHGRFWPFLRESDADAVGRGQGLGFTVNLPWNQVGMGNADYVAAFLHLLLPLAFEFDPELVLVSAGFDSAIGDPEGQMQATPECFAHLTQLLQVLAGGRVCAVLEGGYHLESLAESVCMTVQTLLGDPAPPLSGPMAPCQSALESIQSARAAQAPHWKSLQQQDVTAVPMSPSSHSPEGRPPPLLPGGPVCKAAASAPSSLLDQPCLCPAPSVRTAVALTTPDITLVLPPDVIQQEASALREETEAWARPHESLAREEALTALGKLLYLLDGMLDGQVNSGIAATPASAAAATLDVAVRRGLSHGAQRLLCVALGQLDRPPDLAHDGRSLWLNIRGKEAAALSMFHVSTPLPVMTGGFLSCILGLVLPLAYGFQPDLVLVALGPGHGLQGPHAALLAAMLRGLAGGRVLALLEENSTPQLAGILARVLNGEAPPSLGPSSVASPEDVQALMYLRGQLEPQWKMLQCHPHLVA
Histone deacetylase 1 (Homo sapiens), sequence (Q13547 whole entry): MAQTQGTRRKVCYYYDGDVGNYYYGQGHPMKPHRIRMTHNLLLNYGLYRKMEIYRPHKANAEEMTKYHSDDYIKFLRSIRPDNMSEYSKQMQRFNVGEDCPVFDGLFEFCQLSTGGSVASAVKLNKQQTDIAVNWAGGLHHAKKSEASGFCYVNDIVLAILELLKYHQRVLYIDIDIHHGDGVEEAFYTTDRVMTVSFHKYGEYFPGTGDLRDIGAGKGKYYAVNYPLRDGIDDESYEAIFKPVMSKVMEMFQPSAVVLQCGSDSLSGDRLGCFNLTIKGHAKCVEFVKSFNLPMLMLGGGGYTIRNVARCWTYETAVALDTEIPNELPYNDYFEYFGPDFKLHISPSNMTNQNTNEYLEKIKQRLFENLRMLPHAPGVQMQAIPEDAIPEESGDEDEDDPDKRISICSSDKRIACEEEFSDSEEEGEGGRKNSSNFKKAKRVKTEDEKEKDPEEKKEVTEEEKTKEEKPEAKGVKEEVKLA
Histone deacetylase 4 (Homo sapiens), sequence (P56524 whole entry): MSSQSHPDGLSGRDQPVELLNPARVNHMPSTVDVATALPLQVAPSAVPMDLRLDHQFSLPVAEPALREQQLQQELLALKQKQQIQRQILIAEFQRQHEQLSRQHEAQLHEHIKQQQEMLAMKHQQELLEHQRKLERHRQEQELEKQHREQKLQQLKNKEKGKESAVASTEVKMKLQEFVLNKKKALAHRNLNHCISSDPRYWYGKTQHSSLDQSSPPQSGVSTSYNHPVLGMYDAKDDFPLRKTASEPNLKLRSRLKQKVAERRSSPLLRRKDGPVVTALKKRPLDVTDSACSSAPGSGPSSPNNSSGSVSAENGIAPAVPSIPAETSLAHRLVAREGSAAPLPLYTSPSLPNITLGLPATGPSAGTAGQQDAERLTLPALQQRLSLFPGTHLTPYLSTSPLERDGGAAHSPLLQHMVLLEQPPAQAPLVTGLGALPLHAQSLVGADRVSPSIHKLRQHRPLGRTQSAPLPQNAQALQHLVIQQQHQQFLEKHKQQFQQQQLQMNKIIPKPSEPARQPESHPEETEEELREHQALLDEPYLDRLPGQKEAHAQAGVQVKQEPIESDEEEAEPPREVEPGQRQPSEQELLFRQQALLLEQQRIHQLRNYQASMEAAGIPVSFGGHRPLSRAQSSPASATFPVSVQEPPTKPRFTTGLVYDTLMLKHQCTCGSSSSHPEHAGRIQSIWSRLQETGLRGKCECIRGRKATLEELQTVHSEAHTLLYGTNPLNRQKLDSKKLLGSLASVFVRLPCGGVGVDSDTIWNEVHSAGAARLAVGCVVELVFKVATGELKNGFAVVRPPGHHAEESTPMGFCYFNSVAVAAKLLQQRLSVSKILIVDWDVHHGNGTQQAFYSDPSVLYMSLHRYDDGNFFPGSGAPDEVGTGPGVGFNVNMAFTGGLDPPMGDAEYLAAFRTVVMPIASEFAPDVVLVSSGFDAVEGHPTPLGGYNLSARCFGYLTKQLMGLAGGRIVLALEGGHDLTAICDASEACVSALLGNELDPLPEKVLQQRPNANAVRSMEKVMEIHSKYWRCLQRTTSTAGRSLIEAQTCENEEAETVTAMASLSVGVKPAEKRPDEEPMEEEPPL

In data set [1], `CC(C)(C)c1ccc(CN(C(=O)CN(Cc2c(F)c(F)c(F)c(F)c2F)S(=O)(=O)c2ccc(F)cc2)c2ccc(C(=O)NO)cc2)cc1` showed a bioavailability of 100%. For the same molecule, in [2], the concentration at 2 h turned out to be 5390 ng/mL. Besides, the inhibition result in [3] and in data set [20] was “inactive” each time. Also, the Stability entry in [4] is “Stable”. Further, the half-inhibitory concentration (IC50) in data set [5] amounted to 4600 nM; with Pa03C [7] it was 1330 nM; in the data set with MDA-MB-231, 2720 nM; at Histone deacetylase 3, 654 nM; with Panc1005 [15] it was 500 nM; with Pa03C [17] it was 1410 nM. Moreover, the half-inhibitory concentration (IC50) with Panc1005 [19] is 970 nM. In data set [6], the t1/2 worked out at 38.5 min. Also, the inhibition in [8] came to 70%; in [11], 72%; in data set [16], 15%. The molecule also had a Cmax in data set [9] of 10.7 µM. Further, the concentration at 4 h in [10] worked out at 3660 ng/mL. The pH-dependent lipophilicity (logD) in [12] is 4.15. Besides, the Activity result in data set [13] is listed as “Non-Toxic”. Moreover, the remaining at 6 h in data set [14] was in the range of 16 to 20%. For the same molecule, in data set [18], the concentration at 24 h is 265 ng/mL. Further, the outcome with MOLM-13 was Active.
